Columns and labels:
Ileum = experiment: Drug distribution in F344 rat ileum at 1 mg/kg, po administered as single dose after 1 hr by scintillation counting method; type: ADME, organism-based; parameters: dose 1 mg/kg, route oral; settings: in vivo
How it was run: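 [14C]-labelled drug (1 mg/kg, 42.4 µCi/kg) was given orally to fasted F344 rats (148–168 g, n = 3). Contents of stomach, duodenum+jejunum, ileum and cecum were washed out with water at 0.5–8 h, homogenized, solubilized and counted by liquid scintillation. Results are % of dose, mean ± S.D.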

[1] = Ratio of drug level in blood to plasma in human after 5 mins; type: ADME
[2] = Drug metabolism in F344 rat feces assessed as N-acetylated 1,4-dideoxy-1,4-imino-D-arabinitol formation by LC-MS/MS method; type: ADME, tissue-based
Cynomolgus monkey [3] = experiment: Total drug excretion in cynomolgus monkey at 3 mg/kg, iv administered as single dose after 0 to 336 hrs by scintillation counting method; type: ADME, organism-based, Macaca fascicularis; parameters: dose 3 mg/kg, route intravenous; settings: in vivo
How it was run: (§1)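 Fasted male cynomolgus monkeys (n = 4) were dosed with 14C-labelled drug at 3 mg/kg, iv via saphenous vein (191 µCi/kg) or orally by stomach catheter (156.5 µCi/kg). Urine, feces and cage-wash water were collected to 336 h. Radioactivity was measured by liquid scintillation counting, with feces homogenized in water, and expressed as % of dose.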

Cynomolgus monkey [4] = experiment: Drug excretion in cynomolgus monkey assessed as drug level found during cage washing at 3 mg/kg, po administered as single dose after 0 to 336 hrs by scintillation counting method; type: ADME, organism-based, Macaca fascicularis; parameters: dose 3 mg/kg, route oral; settings: in vivo
How it was run: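 Fasted cynomolgus monkeys (n = 4) received [14C]-labelled drug at 3 mg/kg, iv via saphenous vein (191 µCi/kg) or orally by stomach catheter (156.5 µCi/kg). Urine, feces and water cage-wash were collected to 336 h. Samples were counted by liquid scintillation; feces were homogenized in 4-fold water. Results are % of dose, mean ± S.D.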

Cynomolgus monkey [5] = experiment: Total drug excretion in cynomolgus monkey at 3 mg/kg, po administered as single dose after 0 to 336 hrs by scintillation counting method; type: ADME, organism-based, Macaca fascicularis; parameters: dose 3 mg/kg, route oral; settings: in vivo; how it was run: as §1
[6] = Drug excretion in cynomolgus monkey feces at 3 mg/kg, po administered as single dose after 48 hrs by scintillation counting method; settings: in vivo
[7] = AUC (0 to infinity) in cynomolgus monkey at 10 mg/kg, po administered as single dose by LC-MS/MS method; type: ADME, organism-based, Macaca fascicularis; parameters: time infinity, dose 10 mg/kg, route oral; settings: plasma
How it was run: (§2)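 Fasted male F344 rats (146–185 g) or male cynomolgus monkeys (3.48–4.29 kg), n = 4 per dose, given single iv or oral dose of 0.3, 1.0, 3.0 or 10.0 mg/kg; monkeys dosed with 2-week washouts. Blood sampled to 48 h; plasma stored frozen. LC-MS/MS with deuterated internal standard. Noncompartmental analysis: AUClast by trapezoidal rule; AUC0–inf = AUClast + Ctz/terminal rate constant; mean ± S.D.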

[8] = AUC (0 to infinity) in F344 rat at 0.3 mg/kg, po administered as single dose by LC-MS/MS method; type: ADME, organism-based; parameters: time infinity, dose 0.3 mg/kg, route oral; settings: plasma; how it was run: as §2
[9] = AUClast in F344 rat at 0.3 mg/kg, iv administered as single dose by LC-MS/MS method; type: ADME, organism-based; parameters: time 0 - last, dose 0.3 mg/kg, route intravenous; settings: plasma; how it was run: as §2
[10] = AUClast in F344 rat at 1 mg/kg, iv administered as single dose by LC-MS/MS method; type: ADME, organism-based; parameters: time 0 - last, dose 1 mg/kg, route intravenous; settings: plasma; how it was run: as §2
[11] = Cmax in cynomolgus monkey at 0.3 mg/kg, po administered as single dose by LC-MS/MS method; type: ADME, organism-based, Macaca fascicularis; parameters: dose 0.3 mg/kg, route oral; settings: in vivo
How it was run: (§3)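 Fasted male F344 rats (146–185 g) and cynomolgus monkeys (3.48–4.29 kg), n = 4 each, received a single oral dose; monkeys had 2-week washouts. Plasma sampled up to 48 h, stored at […], assayed by LC-MS/MS with a deuterated internal standard. Cmax taken from observed data by noncompartmental analysis; mean ± S.D. (n = 3 or 4).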

[12] = Cmax in F344 rat at 0.3 mg/kg, po administered as single dose by LC-MS/MS method; type: ADME, organism-based; parameters: dose 0.3 mg/kg, route oral; settings: in vivo; how it was run: as §3
Alpha amylase = target: T1, Alpha amylase (Homo sapiens, UniProt P0DUB6); experiment: Inhibition of pancreatic alpha amylase (unknown origin)
T1 sequence (P0DUB6 whole entry): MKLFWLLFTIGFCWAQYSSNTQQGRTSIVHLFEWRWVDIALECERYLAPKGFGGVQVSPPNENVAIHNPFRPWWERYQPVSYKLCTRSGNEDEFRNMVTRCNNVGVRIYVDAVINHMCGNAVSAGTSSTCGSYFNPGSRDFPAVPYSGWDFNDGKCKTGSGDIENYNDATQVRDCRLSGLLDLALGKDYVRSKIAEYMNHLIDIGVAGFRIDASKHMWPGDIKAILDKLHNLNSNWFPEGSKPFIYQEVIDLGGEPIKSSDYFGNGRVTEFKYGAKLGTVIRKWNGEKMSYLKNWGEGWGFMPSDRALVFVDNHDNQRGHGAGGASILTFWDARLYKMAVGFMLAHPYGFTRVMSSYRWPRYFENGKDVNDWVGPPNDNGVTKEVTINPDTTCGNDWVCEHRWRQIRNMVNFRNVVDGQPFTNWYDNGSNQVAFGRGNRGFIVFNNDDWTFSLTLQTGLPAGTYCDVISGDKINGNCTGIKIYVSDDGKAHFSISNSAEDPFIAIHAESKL

[13] = AUC (0 to infinity) in F344 rat at 10 mg/kg, iv administered as single dose by LC-MS/MS method; type: ADME, organism-based; parameters: time infinity, dose 10 mg/kg, route intravenous; settings: plasma; how it was run: as §2
[14] = Clearance in cynomolgus monkey at 0.3 mg/kg, iv administered as single dose by LC-MS/MS method; type: ADME, organism-based, Macaca fascicularis; parameters: dose 0.3 mg/kg, route intravenous; settings: in vivo
How it was run: (§4)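 Fasted male F344 rats (146–185 g) and male cynomolgus monkeys (3.48–4.29 kg), n = 4 each, received a single iv dose; monkeys had 2-week washouts between doses. Blood was sampled up to 48 h and plasma stored at […]. Plasma parent was quantified by LC-MS/MS with a deuterated internal standard. CL = dose/AUC0–inf by noncompartmental analysis; mean ± S.D.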

[15] = Clearance in cynomolgus monkey at 3 mg/kg, iv administered as single dose by LC-MS/MS method; type: ADME, organism-based, Macaca fascicularis; parameters: dose 3 mg/kg, route intravenous; settings: in vivo; how it was run: as §4
[16] = Clearance in cynomolgus monkey at 10 mg/kg, iv administered as single dose by LC-MS/MS method; type: ADME, organism-based, Macaca fascicularis; parameters: dose 10 mg/kg, route intravenous; settings: in vivo; how it was run: as §4
[17] = Volume of distribution at steady state in cynomolgus monkey at 0.3 mg/kg, iv administered as single dose by LC-MS/MS method; type: ADME, organism-based, Macaca fascicularis; parameters: dose 0.3 mg/kg, route intravenous; settings: in vivo, read-out: Vdss
How it was run: (§5)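 Male F344 rats (146–185 g) and male cynomolgus monkeys (3.48–4.29 kg), n = 4 each, fasted overnight, received single iv or oral doses of 0.3, 1.0, 3.0 or 10.0 mg/kg. Monkeys had 2-week washouts between doses. Plasma was sampled to 48 h and assayed by LC-MS/MS with deuterated internal standard. Noncompartmental analysis: tmax observed; t1/2 by regression on ≥3 terminal log points; Vss = dose·AUMC/(AUC0–inf)²; Foral = oral/iv AUC0–inf at the same dose.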

[18] = Tmax in F344 rat at 3 mg/kg, po administered as single dose by LC-MS/MS method; type: ADME, organism-based; parameters: dose 3 mg/kg, route oral; settings: in vivo; how it was run: as §5
[19] = AUC (0 to infinity) in cynomolgus monkey at 1 mg/kg, po administered as single dose by LC-MS/MS method; type: ADME, organism-based, Macaca fascicularis; parameters: dose 1 mg/kg, route oral, time infinity; settings: plasma; how it was run: as §2
[20] = AUC (0 to infinity) in F344 rat at 10 mg/kg, po administered as single dose by LC-MS/MS method; type: ADME, organism-based; parameters: time infinity, dose 10 mg/kg, route oral; settings: plasma; how it was run: as §2

SMILES: C[C@H]1O[C@@H](O[C@H]2[C@H](O)[C@@H](O)[C@@H](O[14C@H]3[14C@H](O)[14CH2]N[14C@@H]3[14CH2]O)O[C@@H]2CO)[C@H](O)[C@@H](O)[C@@H]1O
- Drug uptake (Ileum): 67.7%
- blood plasma ratio at 5 min [1]: 0.521
- Drug metabolism [2]: metabolite_detected
- Drug excretion (Cynomolgus monkey [3]): 96.29%
- Drug excretion (Cynomolgus monkey [4]): 1.35%
- Drug excretion (Cynomolgus monkey [5]): 95.15%
- Drug excretion [6]: 48.7%

SMILES: C[C@H]1O[C@@H](O[C@H]2[C@H](O)[C@@H](O)[C@@H](O[C@H]3[C@H](O)CN[C@@H]3CO)O[C@@H]2CO)[C@H](O)[C@@H](O)[C@@H]1O
- AUC(0-inf) [7]: 894 ng·h/mL
- AUC(0-inf) [8]: 45.6 ng·h/mL
- AUC(0-t) [9]: 1860 ng·h/mL
- AUC(0-t) [10]: 4920 ng·h/mL
- Cmax [11]: 5.23 ng/mL
- Cmax [12]: 16.2 ng/mL
- IC50 (Alpha amylase): 450 nM
- AUC(0-inf) [13]: 53200 ng·h/mL
- clearance [14]: 2.55 mL/min/kg
- clearance [15]: 2.75 mL/min/kg
- clearance [16]: 2.25 mL/min/kg
- Vd [17]: 0.233 L/kg
- Tmax [18]: 22.5 min
- AUC(0-inf) [19]: 57.9 ng·h/mL
- AUC(0-inf) [20]: 1080 ng·h/mL
